Hits are enriched below; roughly 1.4% of the tested compounds scored in any of these assays.
hK5 inh: kallikrein 5 (human) inhibition; Q9Y337; recombinant hK5, fluorogenic AMC substrate cleavage; inhibition, % at 5 µM; actives 0.59% (n = 210,000); AID 873;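 active = inhibition of 40% or more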;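 note: 0% = enzyme controls without compound and 100% = no-enzyme blanks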
thrombin 1536: thrombin (human) inhibition | alpha-thrombin, Boc-VPR-AMC fluorogenic substrate cleavage | P00734 | inhibition, % at 5 µM | actives 0.26% (n = 220,000);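 active = inhibition at or above 40%; inactive = inhibition below 40%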;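 note: 0% = enzyme with no compound and 100% = wells without enzyme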
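System: human alpha-thrombin protein; Compound dosing: one concentration per compound, 5 µM, with 0.2% DMSO; Timing: reaction at room temperature; Technique: AMC fluorescence, 355/460 nm; Controls: enzyme without compound as high, wells lacking enzyme as low.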
FXIIa inh 1536: factor XIIa (human) inhibition; purified FXIIa, Boc-QGR-AMC fluorogenic substrate, 2 h; P00748; inhibition, % at 5 µM; actives 0.3% (n = 220,000); in the data active = inhibition above about 40%;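 note: 0% = enzyme with no compound and 100% = blank without enzyme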
Target sequence (P00748 20-372 limits assumed): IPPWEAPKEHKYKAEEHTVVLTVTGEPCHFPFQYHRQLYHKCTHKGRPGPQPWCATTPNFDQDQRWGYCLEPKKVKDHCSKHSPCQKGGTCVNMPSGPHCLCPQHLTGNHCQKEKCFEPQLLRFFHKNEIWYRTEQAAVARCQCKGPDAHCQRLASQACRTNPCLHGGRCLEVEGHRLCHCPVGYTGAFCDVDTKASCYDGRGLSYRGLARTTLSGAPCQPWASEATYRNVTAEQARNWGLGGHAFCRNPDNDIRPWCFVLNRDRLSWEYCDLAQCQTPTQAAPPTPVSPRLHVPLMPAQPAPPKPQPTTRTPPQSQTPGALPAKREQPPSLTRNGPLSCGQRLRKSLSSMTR
Target sequence (P00748 373-615 limits assumed): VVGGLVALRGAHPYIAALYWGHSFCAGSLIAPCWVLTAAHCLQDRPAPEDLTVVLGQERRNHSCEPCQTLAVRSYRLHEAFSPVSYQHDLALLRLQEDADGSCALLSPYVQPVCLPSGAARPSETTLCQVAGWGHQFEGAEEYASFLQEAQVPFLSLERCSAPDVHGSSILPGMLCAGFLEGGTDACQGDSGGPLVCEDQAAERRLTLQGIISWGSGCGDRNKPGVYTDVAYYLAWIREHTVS
m-calpain inh: blocks pig calpain II enzyme activity; purified calpain II, fluorogenic peptide substrate, 30 min; inhibition, % at 16 µM; actives 0.37% (n = 220,000);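 active = inhibition above about 50%, limit read from the data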
FXIa inh 1536: factor XIa (human) inhibition; purified FXIa, Boc-Glu-Ala-Arg-AMC fluorogenic substrate; inhibition, % at 5 µM; actives 0.14% (n = 220,000); AID 798;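 active = inhibition of at least 40%; inactive = inhibition below 40%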;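 note: fluorescence of freed AMC excited at 355 nm; 0% = enzyme without compound and 100% = no enzyme blank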
* hit, by the source's call; · = no result given.

SMILES	hK5 inh	thrombin 1536	FXIIa inh 1536	m-calpain inh	FXIa inh 1536
Cc1ccc(NC(=O)CN(C)C(=O)COc2ccc(C(=O)c3ccc(F)cc3)cc2)cc1	-3	0	7	18	35
O=C(Cc1sc(Nc2ccccc2)nc1-c1ccccc1)NCc1ccccc1	-4	-8	6	-2	-2
CN1C(=O)/C(=N/OC(=O)c2ccccc2)c2ccccc21	-8	46*	53*	-14	47*
Nc1ccccc1C(=O)NNC(=O)C(=O)/C=C(\O)c1ccccc1	-20	3	14	-44	7
COc1ccc(C(=O)NNC2=CC(=O)CC(C)(C)C2)cc1	49*	15	12	33	14
CC(C)(C)c1ccc(NC(=O)c2ccsc2)cc1	-10	1	8	-8	5
Cc1nn(-c2ccc(F)cc2)c(C)c1/C=C/C(=O)N1CCNC(=O)C1	-2	0	10	12	3
Nc1ccnn1Cc1ccncc1	-4	-1	2	-7	-5
OC(CNc1ccccc1)COc1ccc(OCC(O)CNc2ccccc2)cc1 (stereo unspecified)	58*	0	14	-19	2
c1ccc(Cc2nnc(N3CCCCC3)c3ccccc23)cc1	-7	-12	5	-9	-3
CCCCOc1ccc(C(=O)N2CCCCCC2)cc1	-5	0	11	20	0
Cc1c(C(=O)NN2CCCCC2)nn(-c2ccc(Cl)cc2Cl)c1-c1ccc(I)cc1	·	·	·	-35	·
Cc1cc(NC(=O)c2ccc3c(c2)C(=O)N(C)C3=O)no1	-3	2	13	-42	0
CCOc1ccc(OCC)c(NC(=O)C2CCCN(S(=O)(=O)c3cnc[nH]3)C2)c1 (stereo unspecified)	11	40*	5	10	9
N#Cc1c[nH]n2c(=O)c3c(nc12)CCC3	-5	-4	2	-22	-4
O=C1OC(Nc2ccc(F)c([N+](=O)[O-])c2)c2ccccc21 (stereo unspecified)	26	50*	26	10	44*
COc1ccc(CSc2nc(C)cc(C)c2S(C)(=O)=O)cc1	34	9	28	24	41*
COc1cc(/C=N/n2c(-c3cc(C)[nH]n3)n[nH]c2=S)cc(OC)c1OC	58*	-9	-1	22	-8
Clc1ccc(-c2csc(N3CCOCC3)n2)cc1	45*	24	38	29	48*
CS(=O)(=O)c1ccc2nc(NC(=O)C3COc4ccccc4O3)sc2c1 (stereo unspecified)	156*	18	17	4	3
N#C/C(=C\c1cccnc1)C(=O)NC1CCCCC1	-2	-2	9	1	2
CC1CCN(S(=O)(=O)c2ccc(NC(=O)CSc3nnnn3C)cc2)CC1	-25	25	-5	59*	-13
N#Cc1cnn(Cc2ccccc2)c1N	-23	9	0	23	-17
COc1ccccc1N1CCN(C/C(O)=C(\C#N)c2nc(-c3ccccc3)cs2)CC1	-14	10	43*	-121	23
CC(C)C12CN3CC(C(C)C)(CN(C1)C3c1ccc([N+](=O)[O-])o1)C2=O (stereo unspecified)	2	1	7	-10	0
SMILES	hK5 inh	thrombin 1536	FXIIa inh 1536	m-calpain inh	FXIa inh 1536
Cc1cc(C)c(C)c(S(=O)(=O)ON2C(=O)c3ccccc3C2=O)c1C	12	18	53*	-14	72*
COc1cc(/C=C2/SC(=S)NC2=O)ccc1OS(=O)(=O)c1ccc(C)cc1	-14	-6	15	63*	5
CC1(C)OC(=CC=Nc2ccc(Cl)cc2)OC1(C)C	16	2	45*	11	28
Cc1cccc(N(CC(=O)NC2CCCCC2)C(=O)Cn2nnc(-c3ccc(C)o3)n2)c1	5	-2	·	9	3
CC(C)c1ccc(CNC(=O)C(=O)NCCCn2ccnc2)cc1	1	-5	9	-36	-3
CCOc1cccc(CNc2ccc(O)cc2)c1OCc1ccccc1Cl	-2	3	14	7	6
COc1cc(C(=O)O/N=C2/C=C(C)C(=O)C=C2C)cc(OC)c1OC	-6	-2	60*	0	0
CC(C)n1c(O)c(N=NC(=O)CNC(=O)CCc2ccccc2)c2ccccc21	-2	-9	4	66*	-2
O=C(c1ccc(COc2ccc(Cl)cc2)cc1)N1CCCCC1	-1	-3	·	58*	-4
COc1cc(/C=C(\C#N)C(=O)Nc2ccccc2C(=O)O)cc(Cl)c1OC	0	-5	7	11	3
N/C(=N\OC(=O)c1cc(Br)ccc1Cl)c1ccccn1	-2	-2	9	6	-2
O=C(COC(=O)CCOc1ccccc1)Nc1ccc(Cl)cn1	-28	48*	0	-32	-11
O=C1CSC(c2cn(-c3ccccc3)nc2-c2cc3ccccc3oc2=O)N1Cc1ccco1 (stereo unspecified)	153*	-4	8	-5	22
Cc1ccc(N(CC(=O)N/N=C/c2ccc(OC3CSC3)cc2)S(=O)(=O)c2ccccc2)cc1	-10	-3	6	15	-3
COc1ccc(NC(=S)N2CCN(CCN3C(=O)c4cccc5cccc(c45)C3=O)CC2)cc1	-14	3	-2	51*	0
N#Cc1c2c(c(NCc3ccco3)n3c1nc1ccccc13)CCC2	-31	-4	23	-113	16
Cc1cccc(N2CCN(C3=NC(=O)C(=C4CCCCC4)S3)CC2)c1	120*	1	-3	-12	-5
COc1ccc(C(C)=O)c2c(O)cccc12	-15	7	-3	68*	-17
CCc1ccccc1NC(=O)CSc1nc(-c2ccccc2)nn1C(=O)c1cccc([N+](=O)[O-])c1	-16	9	19	11	3
CCOc1ccc(Cn2ccnc2)cc1[N+](=O)[O-]	115*	14	15	26	10
CCCCC(=O)OCC(=O)c1cc(C)n(-c2c(C)n(C)n(-c3ccccc3)c2=O)c1C	-3	-16	4	-6	-8
O=C1/C(=C/c2cccc(Br)c2)SC(=S)N1/N=C/c1cc([N+](=O)[O-])ccc1O	-3	2	7	38	-2
O=C(Nc1nc(-c2ccccc2)cs1)c1ccc(S(=O)(=O)N2CCc3ccccc32)cc1	-9	-2	15	-35	59*
CCCN1CCC(N2CCCC(C(=O)O)C2)CC1 (stereo unspecified)	27	45*	27	18	33
CNC(=S)NCc1ccc2[nH]c3c(c2c1)CCCC3	-4	4	9	-16	-1
SMILES	hK5 inh	thrombin 1536	FXIIa inh 1536	m-calpain inh	FXIa inh 1536
COc1cc(/C=C(\NC(=O)c2ccccc2)C(=O)NCCO)c([N+](=O)[O-])cc1OC	-12	0	17	-5	8
CC1=C(C(=O)OCCOc2ccccc2)C(c2ccsc2)NC(=O)N1C (stereo unspecified)	34	8	38	31	54*
O=C(CC1C(=O)NCCN1CC1CCCCC1)NCCc1ccc(F)cc1 (stereo unspecified)	5	-4	11	-44	-2
O=C1c2ccccc2NC(c2ccc([N+](=O)[O-])cc2)N1O (stereo unspecified)	-1	-12	5	20	-4
CCn1ncc(C2=NOC(C(=O)NCc3ccc(OC)cc3)C2)c1C (stereo unspecified)	0	-4	5	-5	-1
Cc1ccnc(NS(=O)(=O)c2cnc(Cl)c(Br)c2)c1	3	3	8	-4	20

Screening data from PubChem.
